The nature of data set [1]: Inhibition of CYP450 (unknown origin) at 25 uM. The conditions noted are these: human. The format is ADME.
Data set [2] is described as follows: In vivo inhibition of PI3Kdelta in Lewis rat model of Freund's incomplete adjuvant-induced arthritis at 3 mg/kg, po bid administered for 7 days at 12 hrs interval starting from day 10 to day 16 post-immunization relative to control. The format is functional. The conditions noted are these: 168 h, time 7 day. In a few lines:
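CIA Lewis rats dosed orally twice daily for 7 days at 0.3, 1 or 3 mg/kg; blood/plasma drug levels taken on day 7, 12 h after final dose, and related to PI3Kδ inhibition at trough.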

Data set [3] can be described thus: Selectivity index, ratio of IC50 for inhibition of human full length PI3K p110alpha/p85alpha to IC50 for inhibition of human full length PI3K p110delta/p85alpha.
Data set [4] in a line: MRT in rhesus monkey at 1 mg/kg, iv measured over 24 hrs by LC/MS/MS analysis. The conditions noted are these: in vivo. It is filed as ADME, organism-based, Macaca mulatta. In a few lines: (§1)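 Intravenous 1 mg/kg and oral 5 mg/kg doses. Vehicle: 5% ethanol/55% PEG 400/40% water for rats and dogs; 5% ethanol/22% PEG 400/73% water for cynomolgus; 5% ethanol/25% PEG 400/70% water for rhesus. Half-life and MRT from iv; mean ± SD, n = 3 per route.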

Data set [5] deals with T1, Phosphatidylinositol 4,5-bisphosphate 3-kinase catalytic subunit delta isoform (Homo sapiens, UniProt O00329).
T1 sequence (O00329 whole entry): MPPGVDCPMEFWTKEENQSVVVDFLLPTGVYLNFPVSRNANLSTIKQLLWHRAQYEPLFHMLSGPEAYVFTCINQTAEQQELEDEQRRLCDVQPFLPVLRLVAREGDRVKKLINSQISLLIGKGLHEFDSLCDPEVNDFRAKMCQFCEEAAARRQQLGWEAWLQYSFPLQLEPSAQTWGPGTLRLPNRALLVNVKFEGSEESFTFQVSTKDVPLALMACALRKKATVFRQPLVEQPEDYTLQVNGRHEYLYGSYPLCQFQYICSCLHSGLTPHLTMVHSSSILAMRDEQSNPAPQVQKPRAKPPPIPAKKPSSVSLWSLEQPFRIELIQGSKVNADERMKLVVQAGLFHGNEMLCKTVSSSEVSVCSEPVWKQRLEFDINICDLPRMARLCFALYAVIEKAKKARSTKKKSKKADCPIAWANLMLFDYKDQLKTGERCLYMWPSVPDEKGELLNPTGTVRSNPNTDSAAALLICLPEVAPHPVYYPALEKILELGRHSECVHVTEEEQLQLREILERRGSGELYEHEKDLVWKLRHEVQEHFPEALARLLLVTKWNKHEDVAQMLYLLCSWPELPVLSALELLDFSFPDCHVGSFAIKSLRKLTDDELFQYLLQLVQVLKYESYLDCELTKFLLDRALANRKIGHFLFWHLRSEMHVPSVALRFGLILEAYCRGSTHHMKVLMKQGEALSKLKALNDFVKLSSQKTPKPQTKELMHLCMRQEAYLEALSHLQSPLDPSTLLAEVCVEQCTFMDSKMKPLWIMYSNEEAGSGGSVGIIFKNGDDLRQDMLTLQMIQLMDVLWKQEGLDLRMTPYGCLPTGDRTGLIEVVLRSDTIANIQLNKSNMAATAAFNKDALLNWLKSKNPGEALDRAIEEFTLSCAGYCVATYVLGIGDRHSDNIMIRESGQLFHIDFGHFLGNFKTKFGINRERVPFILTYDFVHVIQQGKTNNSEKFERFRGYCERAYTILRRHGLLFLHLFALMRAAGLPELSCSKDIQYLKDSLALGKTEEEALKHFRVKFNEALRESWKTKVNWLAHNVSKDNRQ
In words: Inhibition of PI3Kdelta in human whole blood assessed as inhibition of BCR-induced B-cell activation.

The nature of data set [6]: Oral bioavailability in Sprague-Dawley rat at 5 mg/kg measured over 24 hrs by LC/MS/MS analysis. The format is ADME, organism-based. The conditions noted are these: in vivo. The method in brief: as §1
The target in data set [7] is Phosphatidylinositol 4,5-bisphosphate 3-kinase catalytic subunit alpha isoform (Mus musculus, UniProt P42337). Briefly: Inhibition of PI3K p110alpha in mouse embryonic fibroblast cells assessed as reduction in PDGF-induced AKT phosphorylation at S473 residue preincubated for 2 hrs followed by PDGF stimulation and measured after 10 mins. Further details: species or system MEF; call rule not given here. The method in brief:
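MEFs grown overnight in DMEM/15% FBS, starved 2 h in 0.1% FBS, treated 2 h with compound at various concentrations, then stimulated with PDGF (10 ng/mL) 10 min at 37 °C. Lysates probed for total Akt and phospho-Akt S473 by capillary immunoassay; geometric mean, triplicate.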

In data set [8] the target is T2, Phosphatidylinositol 4,5-bisphosphate 3-kinase catalytic subunit gamma isoform (Homo sapiens, UniProt P48736). In words: Inhibition of human full length PI3K p110gamma using […] as substrate measured after 30 mins by TR-FRET assay. Background: Time-resolved FRET reads energy transfer from a long-lived donor to a nearby acceptor.

In data set [9] the target is T2, Phosphatidylinositol 4,5-bisphosphate 3-kinase catalytic subunit gamma isoform. In words: Inhibition of PI3K p110gamma in human basophil assessed as reduction in fMLP-induced basophil activation by flow cytometry analysis. The format is tissue-based. In a few lines: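 Basophil activation via fMLP (p110γ) in 25% serum or in isolated WBCs in low serum, with increasing compound concentrations. Anti-CD63-FITC/anti-CCR3-PE staining; ≥150 (25% serum) or ≥75 (low serum) CCR3-high basophils gated; % CD63-positive normalized to 0.3% DMSO vehicle; concentration corrected for reagent dilution.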
In general terms: In flow cytometry, cells or beads pass a laser one at a time.

The nature of data set [10]: Volume of distribution at steady state in Sprague-Dawley rat at 1 mg/kg, iv measured over 24 hrs by LC/MS/MS analysis. The format is ADME, organism-based. The settings on record: in vivo, read-out: Vdss. In a few lines: (§2)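 Single intravenous dose of 1 mg/kg. Vehicles: rats and dogs 5% ethanol/55% PEG 400/40% water; cynomolgus monkeys 5% ethanol/22% PEG 400/73% water; rhesus monkeys 5% ethanol/25% PEG 400/70% water. Plasma concentration–time data gave Vss and iv half-life. Reported as mean ± SD, n = 3.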

The nature of data set [11]: MRT in Beagle dog at 1 mg/kg, iv measured over 24 hrs by LC/MS/MS analysis. The format is ADME, organism-based, Canis lupus familiaris. The conditions noted are these: in vivo. The method in brief:
as §1

Data set [12] is described as follows: Volume of distribution at steady state in rhesus monkey at 1 mg/kg, iv measured over 24 hrs by LC/MS/MS analysis. It is filed as ADME, organism-based, Macaca mulatta. The settings on record: in vivo, read-out: Vdss. The method in brief: as §2
For data set [13], the target named is PI3K p110 beta/p85 alpha (Homo sapiens, UniProt P42338). Briefly: Inhibition of recombinant human full-length N-terminal His-tagged PI3K p110beta/p85alpha using […] as substrate measured after 30 mins by TR-FRET assay. The format is protein-complex assay.
The test system of data set [14] is Rattus norvegicus. In words: Antiarthritic activity in po dosed Lewis rat model of Freund's incomplete adjuvant-induced arthritis administered for 7 days at 12 hrs interval starting from day 10 to day 16 post-immunization by microscopic analysis. The format is functional. The conditions noted are these: 168 h, time 7 day. The method in brief: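 Female Lewis rats with established collagen-induced arthritis dosed orally twice daily for 7 days at 0.3, 1 and 3 mg/kg, starting day 10 after second collagen immunization. Joint histopathology scored for pannus formation, cartilage damage, bone resorption and periosteal bone formation; ED50 derived. n = 8/treatment group, n = 4 normal controls.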

Data set [15] in a line: Selectivity index, ratio of IC50 for inhibition of recombinant human full-length N-terminal His-tagged PI3K p110beta/p85alpha to IC50 for inhibition of human full length PI3K p110delta/p85alpha.

The results in this text go back to ChEMBL document CHEMBL4765230, “Discovery of Orally Efficacious Phosphoinositide 3-Kinase δ Inhibitors with Improved Metabolic Stability” (J Med Chem, 2016).

The inhibition in vivo is the drop in the measured response relative to a control, in per cent. By MRT is commonly meant the average time that molecules of a dose stay in the body. Usually EC50 stands for the midpoint of the concentration-response curve. As a reminder, the bioavailability is the share of a dose that reaches the circulation, judged against a reference dose that is usually intravenous. One may read the IC50 as the concentration that gives 50% inhibition. The term ED50 denotes the dose that gives a 50% effect, or the effect in half of the subjects.

T2 sequence (P48736 whole entry, canonical isoform): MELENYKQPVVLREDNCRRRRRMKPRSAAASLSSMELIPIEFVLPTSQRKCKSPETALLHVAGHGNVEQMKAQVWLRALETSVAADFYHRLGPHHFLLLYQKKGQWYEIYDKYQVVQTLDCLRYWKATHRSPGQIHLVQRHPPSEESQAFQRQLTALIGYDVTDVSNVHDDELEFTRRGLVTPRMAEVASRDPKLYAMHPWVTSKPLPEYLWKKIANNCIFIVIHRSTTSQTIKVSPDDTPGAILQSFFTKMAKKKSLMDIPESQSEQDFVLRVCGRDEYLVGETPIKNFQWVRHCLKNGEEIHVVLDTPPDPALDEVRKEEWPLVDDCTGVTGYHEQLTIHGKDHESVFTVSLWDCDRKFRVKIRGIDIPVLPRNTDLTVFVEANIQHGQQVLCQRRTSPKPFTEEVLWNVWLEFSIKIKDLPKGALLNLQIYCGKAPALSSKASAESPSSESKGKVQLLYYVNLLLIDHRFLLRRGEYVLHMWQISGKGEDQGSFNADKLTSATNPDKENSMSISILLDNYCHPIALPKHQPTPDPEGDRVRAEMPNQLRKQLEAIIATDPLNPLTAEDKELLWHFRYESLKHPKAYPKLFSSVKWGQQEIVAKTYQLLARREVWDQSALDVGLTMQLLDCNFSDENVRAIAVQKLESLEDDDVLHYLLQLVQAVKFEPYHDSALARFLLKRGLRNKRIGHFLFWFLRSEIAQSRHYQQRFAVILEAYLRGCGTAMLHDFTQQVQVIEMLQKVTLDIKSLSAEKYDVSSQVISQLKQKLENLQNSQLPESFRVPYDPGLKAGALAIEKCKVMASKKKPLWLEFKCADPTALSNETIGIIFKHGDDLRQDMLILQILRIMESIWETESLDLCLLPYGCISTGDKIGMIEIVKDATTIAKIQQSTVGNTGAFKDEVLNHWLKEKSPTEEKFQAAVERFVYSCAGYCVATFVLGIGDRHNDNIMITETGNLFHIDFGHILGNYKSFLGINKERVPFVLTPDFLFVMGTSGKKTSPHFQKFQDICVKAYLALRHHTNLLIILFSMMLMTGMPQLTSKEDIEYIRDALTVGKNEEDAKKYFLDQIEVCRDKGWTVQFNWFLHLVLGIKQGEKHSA
Chain of Phosphatidylinositol 4,5-bisphosphate 3-kinase catalytic subunit alpha isoform (P42337 whole entry, canonical isoform): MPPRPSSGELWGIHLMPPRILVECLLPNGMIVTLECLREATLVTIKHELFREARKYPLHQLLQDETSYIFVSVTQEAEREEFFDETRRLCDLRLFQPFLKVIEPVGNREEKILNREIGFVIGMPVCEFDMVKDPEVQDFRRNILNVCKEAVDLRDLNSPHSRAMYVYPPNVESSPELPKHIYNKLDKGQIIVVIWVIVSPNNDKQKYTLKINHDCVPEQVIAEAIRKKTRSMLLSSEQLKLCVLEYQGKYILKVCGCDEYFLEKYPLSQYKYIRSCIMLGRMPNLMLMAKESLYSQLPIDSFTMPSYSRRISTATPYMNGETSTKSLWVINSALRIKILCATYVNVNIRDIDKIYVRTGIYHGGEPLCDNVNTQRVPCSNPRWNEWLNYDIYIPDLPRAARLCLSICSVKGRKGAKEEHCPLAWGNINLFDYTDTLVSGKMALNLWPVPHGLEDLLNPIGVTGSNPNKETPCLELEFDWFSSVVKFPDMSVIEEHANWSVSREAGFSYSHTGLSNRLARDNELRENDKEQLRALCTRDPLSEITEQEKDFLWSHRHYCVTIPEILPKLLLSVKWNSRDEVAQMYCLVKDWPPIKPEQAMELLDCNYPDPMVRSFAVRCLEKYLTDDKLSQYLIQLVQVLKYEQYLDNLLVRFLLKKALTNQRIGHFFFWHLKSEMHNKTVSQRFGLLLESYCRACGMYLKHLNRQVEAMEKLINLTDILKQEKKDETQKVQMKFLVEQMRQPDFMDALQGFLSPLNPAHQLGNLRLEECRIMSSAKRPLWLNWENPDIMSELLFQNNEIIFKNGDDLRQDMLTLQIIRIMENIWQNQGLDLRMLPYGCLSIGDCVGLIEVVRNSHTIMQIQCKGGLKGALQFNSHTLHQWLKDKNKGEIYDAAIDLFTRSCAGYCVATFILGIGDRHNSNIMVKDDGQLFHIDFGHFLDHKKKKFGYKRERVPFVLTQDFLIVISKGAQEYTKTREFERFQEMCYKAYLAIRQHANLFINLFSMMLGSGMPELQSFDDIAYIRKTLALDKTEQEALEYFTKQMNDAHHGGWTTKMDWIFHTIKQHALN
Chain of PI3K p110 beta/p85 alpha (P27986 whole entry): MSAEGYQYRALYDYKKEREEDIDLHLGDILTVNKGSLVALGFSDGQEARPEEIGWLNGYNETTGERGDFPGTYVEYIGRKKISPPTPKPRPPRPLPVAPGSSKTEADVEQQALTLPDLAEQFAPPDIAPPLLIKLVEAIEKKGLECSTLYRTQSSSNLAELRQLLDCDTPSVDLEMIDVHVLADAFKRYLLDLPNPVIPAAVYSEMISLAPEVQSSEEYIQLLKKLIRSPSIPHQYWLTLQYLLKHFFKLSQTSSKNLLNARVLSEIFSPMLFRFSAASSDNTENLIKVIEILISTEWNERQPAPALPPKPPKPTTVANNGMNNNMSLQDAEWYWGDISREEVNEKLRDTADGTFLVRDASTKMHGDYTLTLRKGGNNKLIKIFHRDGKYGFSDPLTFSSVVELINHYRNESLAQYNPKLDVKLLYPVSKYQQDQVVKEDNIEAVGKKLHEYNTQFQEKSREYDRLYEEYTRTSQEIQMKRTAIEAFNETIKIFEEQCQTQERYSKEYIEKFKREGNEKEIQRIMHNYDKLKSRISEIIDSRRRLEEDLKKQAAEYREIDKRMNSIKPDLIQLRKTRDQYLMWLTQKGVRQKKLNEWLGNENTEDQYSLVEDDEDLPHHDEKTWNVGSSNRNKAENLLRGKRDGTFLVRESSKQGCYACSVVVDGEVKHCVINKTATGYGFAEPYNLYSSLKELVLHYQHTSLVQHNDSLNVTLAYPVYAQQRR
Chain of PI3K p110 beta/p85 alpha (P42338 whole entry): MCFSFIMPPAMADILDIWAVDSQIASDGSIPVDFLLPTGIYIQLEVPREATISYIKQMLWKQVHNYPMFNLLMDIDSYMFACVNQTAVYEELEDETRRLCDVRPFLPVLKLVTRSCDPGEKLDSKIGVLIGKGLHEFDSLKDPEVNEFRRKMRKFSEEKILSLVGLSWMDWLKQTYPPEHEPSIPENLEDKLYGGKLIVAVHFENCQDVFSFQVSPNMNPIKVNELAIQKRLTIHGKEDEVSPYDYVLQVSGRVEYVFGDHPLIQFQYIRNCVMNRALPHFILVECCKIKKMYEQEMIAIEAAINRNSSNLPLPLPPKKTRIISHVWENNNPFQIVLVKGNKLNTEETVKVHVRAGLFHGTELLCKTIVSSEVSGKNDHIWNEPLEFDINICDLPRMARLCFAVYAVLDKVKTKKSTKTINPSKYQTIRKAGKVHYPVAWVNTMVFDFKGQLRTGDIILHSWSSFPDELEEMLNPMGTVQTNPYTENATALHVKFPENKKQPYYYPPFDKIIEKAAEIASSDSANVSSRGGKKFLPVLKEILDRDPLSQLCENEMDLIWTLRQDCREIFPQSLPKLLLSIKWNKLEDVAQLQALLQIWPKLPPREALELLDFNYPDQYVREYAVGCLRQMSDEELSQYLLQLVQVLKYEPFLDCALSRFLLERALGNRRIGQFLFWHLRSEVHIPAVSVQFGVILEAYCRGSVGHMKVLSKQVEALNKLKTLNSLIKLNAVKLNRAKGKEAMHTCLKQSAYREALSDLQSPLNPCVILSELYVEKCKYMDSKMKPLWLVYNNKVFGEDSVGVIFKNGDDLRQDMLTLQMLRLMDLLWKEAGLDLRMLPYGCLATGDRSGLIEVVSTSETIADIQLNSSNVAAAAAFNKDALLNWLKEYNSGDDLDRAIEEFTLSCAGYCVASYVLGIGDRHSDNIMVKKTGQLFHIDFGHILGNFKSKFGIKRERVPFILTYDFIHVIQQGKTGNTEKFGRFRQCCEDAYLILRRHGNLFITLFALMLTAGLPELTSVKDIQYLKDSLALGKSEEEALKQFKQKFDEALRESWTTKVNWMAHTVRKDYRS

As for `N#Cc1c(N)nc(N)nc1N[C@H](c1nc2c(F)ccc(Cl)c2c(=O)n1-c1cccnc1)C1CC1` [GS-9901], the “inhibition (INH)” value in data set [1] is on record as “Not Active”. The inhibition in vivo at 3 mg/kg in [2] is above 90%. In addition, the figures for the Ratio IC50 in data set [3] and in data set [15] were 750 and 100, respectively. In addition, the mean residence time MRT was determined as 2 h in data set [4] and 2.01 h in data set [11]. The EC50 in data set [5] came out at 2.4 nM; in data set [7], 1170 nM; in [9], 404 nM. In data set [6], this compound had a bioavailability of 57%. The IC50 in data set [8] came to 190 nM; in data set [13], 100 nM. Also, the Vd turned out to be 0.83 L/kg in [10] and 1.34 L/kg in data set [12]. Further, in data set [14], the ED50 worked out at 0.6 mg/kg.
